Measured values from PubChem BioAssay.
Inconclusive results are not listed.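 How the source made its calls, unless noted: active means growth inhibition above 25% in both replicates, a cutoff set 3 SD above the mean; inconclusive means above 25% in only one replicate; inactive means the rest.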

Columns and labels:
[1] = OD615 S. cerevisiae growth inhibition, permissive medium, pilot counter-assay, permissive growth control for S. cerevisiae lifespan shortening project (AID 705); conditions: OD615, 24 h, at 10 µM, active compounds read high
Outline: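 assay system = Saccharomyces cerevisiae strain carrying genetically modified DeaD replicative-lifespan system | medium = SC raffinose/galactose permissive medium | dosing = 10 µM single dose, 0.25% DMSO | schedule = 24 h compound exposure at 30 °C after 4 h pre-growth | measured by = OD at 615 nm | read-out basis = growth inhibition from lowered OD615 after 24 h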

[2] = Restrictive medium S. cerevisiae growth inhibition, OD615, pilot screen of yeast lifespan reduction project, restrictive growth control (AID 706;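 active means growth inhibition above a set limit, 3 SD over mean compound inhibition, in both replicates, cut at about 43% in these data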;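 further: modified DeaD lifespan yeast strain shifted to restrictive glucose medium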); conditions: OD615, 48 h, at 10 µM, active compounds read high
Outline: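 Buffer or medium: CSMM-D glucose medium. Material: genetically modified Saccharomyces cerevisiae, DeaD replicative lifespan assay strain. Times: 48 h compound exposure at 30 °C. Measured by: optical density at 615 nm.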

[3] = viability gain of MRP-1-high H69AR cells under doxorubicin, pilot screen, MRP-1 activator project, CellTiter-Glo, duplicate (AID 807;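 active means viability increase at or above a cutoff of the median across tested compounds plus 3 SD, cut at about 8.5% in these data, passing the limit was not always enough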;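 further: compound pretreatment 18-22 h then 72 h combined with doxorubicin; 0% = doxorubicin alone and 100% = vehicle without doxorubicin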); conditions: H69AR viability with doxorubicin, CellTiter-Glo luminescence; at 10 µM; active compounds read high
[4] = growth suppression of beta-catenin knockout HCT116, pilot screen, human colon tumor cells (AID 823;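 active means cell viability at or below a set limit in both duplicate runs, the limit being the all-compound median minus 4 SD, cut at about 23% in these data, passing the limit was not always enough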;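 further: 0% = wells killed by 20 µM Hyamine and 100% = untreated DMSO cell wells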); conditions: CellTiter-Glo, 60 h, at 10 µM, active compounds read low
[5] = growth suppression of PTEN-deleted HCT116, pilot screen, cell-based, HCT116 clonal line, CellTiter-Glo (AID 824;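 active means viability at or below 27.92% in each of two runs, the all-compound median minus 4 SD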;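 further: 0% = 20 µM Hyamine control and 100% = vehicle cell control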); conditions: 60 h, at 10 µM, active compounds read low
[6] = inhibitors of the yeast RAM network, pilot screen, dse1pr::URA3 reporter, 5-FOA selection (AID 869;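 active means inhibition over a set limit, the all-compound mean plus 3 SD, in both replicate runs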;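 further: 0% = DMSO wells with no growth and 100% = 10 µM 1-NA-PP1 with full growth; RAM network block rescues cells from 5-FOA so hits raise OD615 growth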); conditions: S. cerevisiae dse1pr::URA3 5-FOA growth, OD615, 2 d; at 10 µM; active compounds read high; strain carries analog-sensitive mutant Cbk1 kinase
[7] = RAM signaling pathway blockade in yeast – S. cerevisiae, Pdr1DBD-CYC8 efflux-inhibited sensitized strain, primary screen (AID 1298;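 active means RAM network inhibition above 8.4% in each of two replicates, 3 SD over the compound average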;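 further: 0% = DMSO untreated cells without growth and 100% = 10 µM 1-NA-PP1 full growth; higher means more yeast growth rescued from 5-FOA killing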); conditions: S. cerevisiae cbk1-as DSE1-URA3 strain, 5-FOA growth OD615, 2 d; at 50 µM; active compounds read high

Cc1cc(-c2nnco2)c(C)n1-c1ccc(F)cc1
inactive: growth inhibition [1] -8.75% | growth inhibition [2] -5.7% | viability increase [3] -2.15% | viability [4] 84.2% | viability [5] 85.3% | inhibition [6] 0.83% | RAM network inhibition [7] 4.69%

CCCc1n[nH]c2c1C(=O)C(C(=O)OC)C(C)(C)C2 (stereo not drawn)
inactive: growth inhibition [1] -12.6% | growth inhibition [2] -12.8% | viability increase [3] -3.14% | viability [4] 95.9% | viability [5] 95.8% | inhibition [6] 1.14% | RAM network inhibition [7] 4.78%

CCOC(=O)C1=C(C)NC(=O)NC1c1ccc(C)o1 (stereo not drawn)
inactive: growth inhibition [1] 8.61% | growth inhibition [2] 7.96% | viability increase [3] -1.92% | viability [4] 105% | viability [5] 100% | inhibition [6] 0.345% | RAM network inhibition [7] 2.74%

CC1CCN(S(=O)(=O)N2CCC(C(=O)N3CCC(N(C)CC4CCCO4)CC3)CC2)CC1 (stereo not drawn)
inactive: growth inhibition [1] -0.85% | growth inhibition [2] -5.09% | viability increase [3] -1.16% | viability [4] 90.6% | viability [5] 95.3% | inhibition [6] 2.09% | RAM network inhibition [7] 0.73%

COc1cccc(C2CC(=O)NC(SC)=C2C#N)c1 (stereo not drawn)
inactive: growth inhibition [1] -1.85% | growth inhibition [2] -4.75% | viability increase [3] -2.47% | viability [4] 98.7% | viability [5] 95.7% | inhibition [6] -0.015% | RAM network inhibition [7] 2.87%

CC(C)Sc1nnc(NC(=O)C2CC2)s1
inactive: growth inhibition [1] -12.6% | growth inhibition [2] -3.5% | viability increase [3] -0.09% | viability [4] 98.1% | viability [5] 102% | inhibition [6] 1.93% | RAM network inhibition [7] 3.62%

O=C(NCCN1C(=O)C2C3C=CC(C3)C2C1=O)NCc1ccccc1 (stereo not drawn)
inactive: growth inhibition [1] -14.8% | growth inhibition [2] 3.81% | viability increase [3] -0.69% | viability [4] 102% | viability [5] 99.8% | inhibition [6] 1.61% | RAM network inhibition [7] 1.83%

O=C(C1CCN(S(=O)(=O)c2ccc(F)cc2)CC1)N1CC=C(c2ccccc2)CC1
inactive: growth inhibition [1] -0.895% | growth inhibition [2] -21% | viability increase [3] -2.73% | viability [4] 91% | viability [5] 89.7% | inhibition [6] 1.03% | RAM network inhibition [7] 1.27%

CC(CCc1ccccc1)NC(=O)CSc1nccc(=O)[nH]1 (stereo not drawn)
inactive: growth inhibition [1] -20.5% | growth inhibition [2] -6.91% | viability increase [3] -0.56% | viability [4] 94.2% | viability [5] 94.5% | inhibition [6] 1.06% | RAM network inhibition [7] 2.7%

COCc1nnc(SCC(=O)Nc2cccc(Cl)c2C)n1-c1ccccc1
inactive: growth inhibition [1] -5.62% | growth inhibition [2] -13% | viability increase [3] -0.41% | viability [4] 107% | viability [5] 93.3% | inhibition [6] 0.57% | RAM network inhibition [7] 3.49%

Cc1cccc(NC(=O)c2cccnc2)c1
inactive: growth inhibition [1] -3.06% | growth inhibition [2] 4.14% | viability increase [3] 1.56% | viability [4] 97.2% | viability [5] 96.5% | inhibition [6] 0.405% | RAM network inhibition [7] 5.69%

Cc1cc(C)c2c(n1)SCC(=O)N2CC(=O)NCCC1=CCCCC1
inactive: growth inhibition [1] -0.205% | growth inhibition [2] 4.58% | viability increase [3] -0.04% | viability [4] 103% | viability [5] 92.9% | inhibition [6] 0.52% | RAM network inhibition [7] 2.59%

O=C1c2ccccc2C(Nc2ccc3c(c2)OCCO3)N1c1ccc(Cl)cn1 (stereo not drawn)
inactive: growth inhibition [1] -12.2% | growth inhibition [2] 3.92% | viability increase [3] 1.76% | viability [4] 81.7% | viability [5] 75.2% | inhibition [6] 1.83% | RAM network inhibition [7] 9.61%

Cn1c(SCC(=O)N2CCCCC2)nc2c([nH]c3ccccc32)c1=O
inactive: growth inhibition [1] -3.83% | growth inhibition [2] -3.68% | viability increase [3] -6.06% | viability [4] 61.4% | viability [5] 44% | inhibition [6] 2.85% | RAM network inhibition [7] 4.75%

COCN(C#N)c1nc(OC)nc(OC)n1
inactive: growth inhibition [1] 0.79% | growth inhibition [2] 7.01% | viability increase [3] 2.98% | viability [4] 103% | viability [5] 104% | inhibition [6] -0.1% | RAM network inhibition [7] 2.34%

COC(=O)c1ccccc1NS(=O)(=O)c1cn(C)c(=O)n(C)c1=O
inactive: growth inhibition [1] -1.82% | growth inhibition [2] -6.46% | viability increase [3] -1.59% | viability [4] 101% | viability [5] 92.6% | inhibition [6] 0.585% | RAM network inhibition [7] 1.2%

COc1ccc(Nc2ncnc3c2oc2ccccc23)cc1
inactive: growth inhibition [1] -9.29% | growth inhibition [2] 16.5% | viability increase [3] -2.52% | viability [4] 92.5% | viability [5] 92% | inhibition [6] -0.035% | RAM network inhibition [7] 4.44%

Cc1cc(Cl)ccc1N=Cc1c(O)n(C)c(=O)n(C)c1=O
inactive: growth inhibition [1] 1.62% | growth inhibition [2] 1.2% | viability increase [3] 2.36% | viability [4] 106% | viability [5] 105% | inhibition [6] 0.11% | RAM network inhibition [7] -1.25%

Cc1ccc(NC(=O)C2CCCN2S(=O)(=O)c2ccc3c(c2)CCC(=O)N3)cc1Cl (stereo not drawn)
inactive: growth inhibition [1] -9.43% | growth inhibition [2] 8.74% | viability increase [3] 3.52% | viability [4] 81.8% | viability [5] 85.8% | inhibition [6] 2.66% | RAM network inhibition [7] 3.45%

CCOCCCNC(=O)C(NC(=O)CC1NC(=O)NC1=O)c1ccc(Cl)cc1 (stereo not drawn)
inactive: growth inhibition [1] -4.46% | growth inhibition [2] 1.68% | viability increase [3] 0.89% | viability [4] 107% | viability [5] 96.1% | inhibition [6] 2.61% | RAM network inhibition [7] 1.81%

CC1=C(C(=O)OCc2ccccc2)C(c2ccco2)C2=C(CC(C)(C)CC2=O)N1 (stereo not drawn)
inactive: growth inhibition [1] -13.1% | growth inhibition [2] -7.33% | viability increase [3] -6.3% | viability [4] 71.9% | viability [5] 67.5% | inhibition [6] 2.4% | RAM network inhibition [7] 1.23%

O=C(c1ccc(CS(=O)(=O)c2ccccc2)o1)N1CCN(c2ncccn2)CC1
inactive: growth inhibition [1] 2.63% | growth inhibition [2] -5.3% | viability increase [3] -4.07% | viability [4] 104% | viability [5] 102% | inhibition [6] 0.185% | RAM network inhibition [7] 2.87%

CC1CCN(c2nc3c(c(=O)n(C)c(=O)n3C)n2CCSc2ncccn2)CC1
inactive: growth inhibition [1] -3.47% | growth inhibition [2] -3.19% | viability increase [3] -0.04% | viability [4] 99.1% | viability [5] 96.3% | inhibition [6] 1.61% | RAM network inhibition [7] 2.44%

CCOc1ccccc1Nc1cc(C)nc2nc(C)nn12
inactive: growth inhibition [1] -11.9% | growth inhibition [2] -9.62% | viability increase [3] -2.37% | viability [4] 104% | viability [5] 97.2% | inhibition [6] 1.67% | RAM network inhibition [7] -1.47%
